rCAG RNA binder: molecules binding r(CAG) RNA repeats; r(CAG) RNA repeat, TO-PRO-1 dye displacement fluorescence; inhibition, % at 3 µM; 1.3% of 370,000 active; AID 651821;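 active = inhibition above the plate cutoff, the mean of all test compounds on that plate plus 3 SD, cut at about 35% in these data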;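 also: higher means more dye released from RNA so lower well fluorescence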
HTRA1 inh: inhibitors of human serine peptidase HTRA1; recombinant HTRA1, FP-rhodamine activity-based probe, fluorescence polarization; Q92743; AID 504803; inhibition, % at 5.96 µM; 0.5% of 340,000 active; in the data active = inhibition above about 36%
TCR-CD3 inh: inhibitors of human TCR-CD3 interaction | inhibition, % at 9.4 µM | 0.37% of 360,000 active | TAMRA-labeled TCR probe fluorescence, biochemical; in the data active = inhibition above about 19%;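 also: recombinant mutant TCR 2C K166C tagged with TAMRA read by polarization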
ABHD4 inh: inhibits mouse alpha/beta hydrolase domain 4. purified mABHD4, FP-Rh probe fluorescence polarization. inhibition, % at 8.92 µM. 0.54% of 370,000 active;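 active = inhibition exceeding the mean over every tested compound plus 3 SD, cut at about 30% in these data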
Target sequence (Q8VD66 whole entry, looked up, the tested form may be a part): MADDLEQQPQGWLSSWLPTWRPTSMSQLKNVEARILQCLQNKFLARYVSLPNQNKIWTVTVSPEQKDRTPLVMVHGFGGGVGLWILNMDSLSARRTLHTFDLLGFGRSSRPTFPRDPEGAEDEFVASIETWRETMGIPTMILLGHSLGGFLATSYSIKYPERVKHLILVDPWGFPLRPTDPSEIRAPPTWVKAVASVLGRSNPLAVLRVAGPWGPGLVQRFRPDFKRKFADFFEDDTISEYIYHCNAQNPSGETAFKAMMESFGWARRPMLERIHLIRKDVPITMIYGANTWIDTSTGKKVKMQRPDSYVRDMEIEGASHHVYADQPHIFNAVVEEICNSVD
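Test system: mABHD4 protein; Read-out basis: % inhibition; Incubation: 45 min + 60 min at 25 °C; Repeats: single replicate; Technique: fluorescence polarization with parallel and perpendicular emission, 525/598 nm; Compound: 8.92 µM, single dose; Benchmarks: full inhibition S159A mutant plus DMSO, zero as sample-well median.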
PRMT1 inh: blocks human protein arginine methyltransferase 1. Q99873. recombinant PRMT1, activity-based probe fluorescence polarization. inhibition, % at 2.79 µM. 1.3% of 370,000 active. AID 652257;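 active = inhibition above about 21% made by adding two undisclosed values, limit read from the data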
Target sequence (Q99873 whole entry, looked up): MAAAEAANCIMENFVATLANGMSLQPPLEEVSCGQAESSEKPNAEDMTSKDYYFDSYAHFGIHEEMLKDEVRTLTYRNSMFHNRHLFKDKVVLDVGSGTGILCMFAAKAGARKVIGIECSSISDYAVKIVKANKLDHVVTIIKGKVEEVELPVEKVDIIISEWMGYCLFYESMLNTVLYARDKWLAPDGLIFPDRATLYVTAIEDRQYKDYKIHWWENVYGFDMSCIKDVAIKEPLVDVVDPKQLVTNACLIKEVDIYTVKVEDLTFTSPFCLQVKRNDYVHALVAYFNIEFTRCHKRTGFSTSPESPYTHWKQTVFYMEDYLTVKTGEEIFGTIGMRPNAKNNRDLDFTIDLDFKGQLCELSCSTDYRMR
SIAE primary: human SIAE inhibition, primary screen | inhibition, % at 9.66 µM | 0.69% of 370,000 active | SIAE FP-Rh probe binding, fluorescence polarization | Q9HAT2;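 active = inhibition above a cutoff: mean of compounds within the control limits plus 3 SD of those, cut at about 17% in these data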
HTRA1 conf: HTRA1 (human) inhibition, confirmation. shares compounds with HTRA1 inh. recombinant HTRA1, FP-rhodamine activity-based probe, fluorescence polarization. AID 540248. inhibition, % at 5.96 µM. 66% of 1,600 active;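 active = mean inhibition over three repeats above a set limit taken from the earlier primary screen, cut at about 37% in these data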;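 also: inhibitors block probe binding so polarization drops and inhibition rises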
Large screens that a line does not name were inactive (follow-up assays come after a bar, where shown). A selection: hits, their analogues and other compounds. The true share with any hit is near 3.5%.

CC1(C)CC2(CC(c3ccccc3F)c3ccc(O)c(O)c3O2)NC(=S)N1 (stereo not drawn)	HTRA1 inh 61 | HTRA1 conf 58
S=c1[nH]nc(Cc2cccs2)n1-c1ccccc1	none
CCc1ccc(CNc2ccc(N3CCN(C(C)=O)CC3)cc2)cc1	HTRA1 inh 42 | HTRA1 conf inactive
COc1cccc(-c2nnc3sc(-c4ccc(Br)o4)nn23)c1	none (no result: HTRA1 inh, TCR-CD3 inh)
Cc1cccc(N=Nc2ccc(O)c3ncccc23)c1	HTRA1 inh 59 | HTRA1 conf 64
Oc1ccc(N=Nc2ccc3c(c2)OCCO3)c2ncccc12	HTRA1 inh 58 | HTRA1 conf 61
COC1=CC(=O)C(O)=C(CCCCCCC/C=C/CCCCCCCC2=C(O)C(=O)C=C(OC)C2=O)C1=O	HTRA1 inh 64 (no result: rCAG RNA binder, TCR-CD3 inh, ABHD4 inh, PRMT1 inh, SIAE primary) | HTRA1 conf 93
Cc1nnc(SCC2=C(C(=O)O)N3C(=O)[C@@H](NC(=O)Cn4cnnn4)[C@H]3SC2)s1	none
O=c1c2ccccc2[nH]c(=S)n1CCN1CCCC1	none
CCOc1ccc(/C=N/n2c(-c3ccccc3)n[nH]c2=S)cc1	none
O=C(CC(Nc1ccc(Cl)cc1)C(=O)O)c1ccccc1 (stereo not drawn)	none
O=[N+]([O-])c1ccc(N/N=C/c2cccc(O)c2O)cc1	HTRA1 inh 64 | HTRA1 conf 46
O=Cc1ccc(O)c2ncccc12	HTRA1 inh 36 (no result: rCAG RNA binder, TCR-CD3 inh, ABHD4 inh, PRMT1 inh, SIAE primary) | HTRA1 conf 60
COc1c(Br)cc(/C=N/n2c(-c3ccccc3)n[nH]c2=S)c(O)c1Br	HTRA1 inh 74 | HTRA1 conf inactive
CN[C@H]1C[C@H]2c3cc(-c4ccc5c(c4)OCO5)ccc3CCN2C[C@H]1[C@H](C)O	none (no result: HTRA1 inh, TCR-CD3 inh)
S=C(N=Nc1ccccc1)NNc1ccccc1	HTRA1 inh 43 | HTRA1 conf 43
N#CC1=C(N)N(c2ccc(Br)cc2)C2=C(C(=O)CCC2)C1c1cccnc1 (stereo not drawn)	HTRA1 inh 46 | HTRA1 conf inactive
Cc1cc(C)nc(SCC(=O)Nc2ccccc2[N+](=O)[O-])n1	none
C=CCN1C(=O)[C@@H](CC(=O)N2CCSCC2)[C@]2(C(=O)OCC)CCCCC/C=C/12	none (no result: HTRA1 inh, TCR-CD3 inh)
Cc1nnc(C)n1N=Cc1ccc(O)cc1O	none (no result: HTRA1 inh, TCR-CD3 inh)
COC(=O)[C@]12C[C@H](CC(=O)NCCCN3CCCC3=O)C(=O)N(Cc3ccc(Cl)cc3Cl)C1=C[C@H](C(C)(C)C)O[C@@H]2C	none (no result: HTRA1 inh, TCR-CD3 inh)
O=C(/C=C/c1ccc(O)c(O)c1)OCCc1ccccc1	HTRA1 inh 64 | HTRA1 conf 71
O=C(CCc1ccccc1)N[C@H]1[C@@H](OC(=O)c2cccnc2)CCC[C@]12C(=O)N(Cc1ccccc1)c1ccccc12	none (no result: HTRA1 inh, TCR-CD3 inh)
Cn1c(SCC(=O)N/N=C/C=C/c2ccccc2[N+](=O)[O-])nc2ccccc21	none
Cc1ccc(C)c(N=Nc2ccc(O)c3ncccc23)c1	HTRA1 inh 52 | HTRA1 conf 66
CCOc1ccccc1/C=C/c1nc2ccccc2[nH]c1=O	HTRA1 inh 40 | HTRA1 conf inactive
COc1ccc(S(=O)(=O)NCCOc2cccc3cccnc23)cc1OC	none
CCNc1cc(O)ccc1C	HTRA1 inh 71 (no result: rCAG RNA binder, TCR-CD3 inh, ABHD4 inh, PRMT1 inh, SIAE primary) | HTRA1 conf 41
CC(C)(O)CCc1c(-c2ccc(O)cc2O)oc2c3c(cc(O)c2c1=O)OC(C)(C)C=C3	none
CCN(CC)C(=O)c1ccc(-c2nnc(Nc3ccc(O)cc3)c3ccccc23)cc1	HTRA1 inh 41 | HTRA1 conf inactive
c1ccc(CNc2ccc(N3CCOCC3)cc2)cc1	HTRA1 inh 52 | HTRA1 conf inactive
CN(C)c1ccc(C=c2c3ccccc3n3c2c2c([n+]3C)CCCC2)cc1	HTRA1 inh 53 | HTRA1 conf 55
CCOC(=O)C1=C(CS(=O)(=O)c2ccc(F)cc2)NC(=O)NC1c1ccc(O)c(O)c1 (stereo not drawn)	HTRA1 inh 48 | HTRA1 conf 52
O=C(Cc1ccccc1)NC1CCCCN(Cc2ccc(Cl)cc2)C1=O (stereo not drawn)	none (no result: HTRA1 inh, TCR-CD3 inh)
Cc1ccc(-n2ccnc(SCC(=O)NC3CCCC3)c2=O)cc1F	none
O=C(NN=C1CCN(Cc2ccccc2)CC1)c1cc(Br)ccc1O	HTRA1 inh 40 | HTRA1 conf inactive
CC(=O)c1cccc(NC(=O)C(C)OC(=O)CCN=C2NS(=O)(=O)c3ccccc32)c1 (stereo not drawn)	HTRA1 inh 90 | HTRA1 conf inactive
CC(=O)OC12CCCN(C1)/C(=C/c1cccnc1)C2 (stereo not drawn)	none (no result: HTRA1 inh, TCR-CD3 inh)
NS(=O)(=O)c1ccc(N=Nc2ccc(O)c3ncccc23)cc1	HTRA1 inh 52 | HTRA1 conf 37
O=C(CSc1nnc(SCc2cccc3ccccc23)s1)c1ccc(F)cc1	none (no result: HTRA1 inh, TCR-CD3 inh)
COCCCNC(=O)C[C@H]1C[C@@]2(C(=O)OC)C(=C[C@H](C3CCCC3)O[C@@H]2C)N(CCc2ccc(OC)c(OC)c2)C1=O	none (no result: HTRA1 inh, TCR-CD3 inh)
Cc1cccc(C(=O)N[C@@H]2CC[C@@]34CCCN3C(=O)CCC[C@H]4[C@H]2C)c1	none (no result: rCAG RNA binder, HTRA1 inh, TCR-CD3 inh)
COc1ccc(CNCC#Cc2cccnc2)c(OC)c1	none (no result: HTRA1 inh, TCR-CD3 inh)
Cc1cccc(-c2cccc3c4c([nH]c23)[C@@H]2C[C@H](N(C)C(=O)c3cccc(Cl)c3)[C@H]([C@H](C)O)CN2CC4)c1	none (no result: HTRA1 inh, TCR-CD3 inh)
Cn1nnnc1SCC(=O)Nc1nc2c(s1)CCCC2	none
CCOC(=O)c1sc2nc(-c3cccnc3)ccc2c1N	none
CCCCCCCCC/C(=N\O)c1ccccn1	HTRA1 inh 66 | HTRA1 conf 66
Cc1cc(Cl)ccc1OCC(=O)N/N=C/c1ccc[nH]1	none (no result: rCAG RNA binder, HTRA1 inh, TCR-CD3 inh)
COCCn1c(C)cc(/C=N/NC(=O)c2cc3ccccc3cc2O)c1C	HTRA1 inh 44 (no result: rCAG RNA binder, TCR-CD3 inh, ABHD4 inh, PRMT1 inh, SIAE primary) | HTRA1 conf inactive
CCOC(=O)c1c2c(n(-c3ccc(OC)cc3)c1C)C(=O)C(=O)c1ccccc1-2	HTRA1 inh 47 (no result: rCAG RNA binder, TCR-CD3 inh, ABHD4 inh, PRMT1 inh, SIAE primary) | HTRA1 conf 45
CCN(CC)S(=O)(=O)c1cc(OC)ccc1N=Nc1ccc(O)c2ncccc12	HTRA1 inh 63 | HTRA1 conf 69
COc1cc(/C=N/NC(=O)c2cc3ccccc3cc2O)ccc1OCCN1CCCCC1	HTRA1 inh 48 | HTRA1 conf inactive
CCOc1ccc(-n2c(C)cc(C(=O)NS(=O)(=O)c3ccc(C)cc3)c2C)cc1	none
CN1c2ccccc2N(C)C1(C)c1cccc2ccccc12	HTRA1 inh 47 | HTRA1 conf inactive
CC(=NNc1nc2ccccc2s1)c1ccncn1	HTRA1 inh 48 | HTRA1 conf inactive
COc1cc(/C=N/Nc2cccc(C)c2)cc(Br)c1O	HTRA1 inh 38 | HTRA1 conf inactive
CCS(=O)(=O)c1ccc(OC)c(N=Nc2ccc(O)c3ncccc23)c1	HTRA1 inh 45 | HTRA1 conf inactive
CCn1c(N)c(C(=O)NCC2CCCO2)sc1=S (stereo not drawn)	none
C[C@]12CCC[C@H](O1)c1c(cc3c(c1O)C(=O)c1c(O)cc(O)cc1C3=O)O2	HTRA1 inh 37 | HTRA1 conf 62
